This passage reports CC50 and zone of inhibition results from ChEMBL document CHEMBL1148951, “New macrolides from the sponge Chondrosia corticata” (2004).

The structures appear in SMILES notation. Values after ≈ are worked out from the molar mass of the structure shown.

Common to all, as to assay type: functional
One assay concerns K562. In words: Cytotoxicity against human K562 cells by MTT assay. Conditions: read-out: LC50 (the source's name). (In general: Tetrazolium assays rely on reduction of a dye to a coloured formazan, in cell work by metabolically active cells.)
A further assay deals with Candida albicans. In words: Antifungal activity against Candida albicans at 2 ug/disk by paper disk method. To be noted: read-out: IZ. The method in brief:
(§1)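 Paper disk diffusion assay with 2 µg of compound loaded per disk. The read-out is the diameter of the clear zone around the disk.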

Another assay concerns Aspergillus niger. In words: Antifungal activity against Aspergillus niger at 2 ug/disk by paper disk method. To be noted: read-out: IZ. In outline: as §1

`COC(CC1OC(=O)CC(O)C/C=C\C(=O)C(C)C(OC)c2coc(n2)-c2coc(n2)-c2coc(n2)/C=C\CCC1C)C(C)CCC(=O)C(C)C(C/C=C/N(C)C=O)OC` (stereo not drawn): the CC50 with K562 worked out at 0.9 µg/mL (≈ 1.08 µM). The zone of inhibition at 2 µg/disc in the assay with Candida albicans and in the assay with Aspergillus niger was 10 mm in each case.

For `COC(CC1OC(=O)CC(O)CCCC(=O)C(C)C(OC)c2coc(n2)-c2coc(n2)-c2coc(n2)/C=C/CCC1C)C(C)CCC(=O)C(C)C(C/C=C/N(C)C=O)OC` (stereo not drawn) [DIHYDROHALICHONDRAMIDE], the CC50 in the assay on K562 was found to be 0.32 µg/mL (≈ 0.381 µM). For the same compound, the zone of inhibition at 2 µg/disc in the assay with Candida albicans was determined as 19 mm; in the assay with Aspergillus niger, 11 mm.

Regarding `COC(CC1OC(=O)CC(O)C/C=C/C(=O)C(C)C(OC)c2coc(n2)-c2coc(n2)-c2coc(n2)/C=C/CCC1C)C(C)CCC(=O)C(C)C(C/C=C/N(C)C=O)OC` (stereo not drawn) [HALICHONDRAMIDE], in the assay on K562, the CC50 amounted to 0.19 µg/mL (≈ 0.227 µM). The zone of inhibition at 2 µg/disc with Candida albicans amounted to 18 mm; in the assay with Aspergillus niger, 21 mm.

In the case of `COC(=O)c1coc(/C=C/CCC(C)C(CC(OC)C(C)CCC(=O)C(C)C(C/C=C/N(C)C=O)OC)OC(=O)CC(O)C/C=C/C(=O)C(C)C(OC)c2coc(C(N)=O)n2)n1` (stereo not drawn) [HALISHIGAMIDE D], the CC50 in the assay with K562 is 92 µg/mL (≈ 105 µM).

As for `COC(CC1OC(=O)CC(O)CC(O)CC(=O)C(C)C(OC)c2coc(n2)-c2coc(n2)-c2coc(n2)/C=C/CCC1C)C(C)CCC(=O)C(C)C(C/C=C/N(C)C=O)OC` (stereo not drawn) [JASPISAMIDE A], the CC50 in the assay on K562 is 0.31 µg/mL (≈ 0.363 µM). Also, the figures for the zone of inhibition at 2 µg/disc in the assay with Candida albicans and with Aspergillus niger were 18 mm and 10 mm, respectively.

For the compound `COC(CC1OC(=O)CC(O)/C=C/CC(=O)C(C)C(OC)c2coc(n2)-c2coc(n2)-c2coc(n2)/C=C/CCC1C)C(C)CCC(=O)C(C)C(C/C=C/N(C)C=O)OC` (stereo not drawn) [NEOHALICHONDRAMIDE], in the assay with K562, the CC50 amounted to 0.38 µg/mL (≈ 0.454 µM). In addition, the zone of inhibition at 2 µg/disc was 20 mm in the assay on Candida albicans and 15 mm in the assay on Aspergillus niger.

As to `COC(=O)c1nc(-c2nc(C(OC)C(C)C(=O)/C=C/CC(O)CC(=O)OC(CC(OC)C(C)CCC(=O)C(C)C(C/C=C/N(C)C=O)OC)C(C)CC/C=C/C(N)=O)co2)co1` (stereo not drawn) [SECOHALICHONDRAMIDE], the CC50 with K562 is > 500 µg/mL. The zone of inhibition at 2 µg/disc with Candida albicans stood at 15 mm.
